According to ChEMBL document CHEMBL1269004, “Synthesis of a 6-methyl-7-deaza analogue of adenosine that potently inhibits replication of polio and dengue viruses” (J Med Chem, 2010):
Active and inactive are the calls of the source. The calls are words filed in the database; no cut-off is given here.

Tests used:
[1] = Cytotoxicity against human HeLaS3 cells after 7 hrs by celltiter-glo assay; format: cell-based; settings: HeLa S3, 7 h
Method in brief: (§1)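 HeLa S3 cells (4 × 10^3/well, plated 24 h before) exposed to a nucleoside concentration series at 37 °C, final 0.1% DMSO, for 7, 24 or 48 h. Cells PBS-washed; viability read as ATP-dependent luminescence (CellTiter-Glo) after 10 min at 22 °C. IC50 from a four-parameter fit of luminescence vs concentration.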

[2] = Cytotoxicity against human HeLaS3 cells after 24 hrs by celltiter-glo assay; format: cell-based; settings: HeLa S3, 24 h; method in brief: as §1
[3] = Cytotoxicity against human HeLaS3 cells after 48 hrs by celltiter-glo assay; format: cell-based; settings: HeLa S3, 48 h; method in brief: as §1
Enterovirus C [4] = test: Antiviral activity against Poliovirus infected in human HeLaS3 cells assessed as inhibition of viral replication treated 1 hr before infection measured after 2 days; format: functional, organism-based; settings: HeLa S3
Method in brief: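 HeLa S3 cells (1 × 10^5, plated 1 day prior) pretreated 1 h at 37 °C with nucleoside in 0.1% DMSO media, then infected with 1 × 10^6 PFU PV in PBS for 15 min at room temperature. Refed with nucleoside-containing media and infected 6 h at 37 °C. Cell-associated virus released by 3 freeze-thaw cycles and titered by plaque assay on HeLa S3 under 1% agarose for 2 days, with crystal violet stain. IC50 from a four-parameter fit.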

dengue virus type 2 [5] = test: Antiviral activity against Dengue virus type 2 in BHK-21 cells assessed as inhibition of viral replication after 24 hrs by luciferase assay; format: functional, organism-based; settings: BHK-21, 24 h
Method in brief: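 BHK-21 cells stably carrying a luciferase DENV2 replicon, grown in DMEM/F-12 with 10% FBS. Seeded 24 h ahead, then exposed for 24 h to a nucleoside concentration series in media with 1% DMSO. Cells PBS-washed and lysed; luciferase luminescence read on the lysate.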

Enterovirus C [6] = test: Activity at Poliovirus RNA-dependent RNA polymerase assessed as incorporation into opposite uracil and cytosine of viral RNA by denaturing PAGE analysis
Method in brief: (§2)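 Pre-assembled PV 3Dpol–sym/sub primer/template (32P end-labelled) complex formed for 3 min at 30 °C. Reaction at 30 °C in 50 mM HEPES pH 7.5 with 10 mM 2-mercaptoethanol, 5 mM MgCl2, 1 µM 3Dpol, 0.5 µM duplex RNA and 0.5 mM NTP, started by adding nucleotide. Stopped at 1, 5 or 10 min, run on denaturing PAGE, phosphorimaged, and expressed as % incorporation relative to the natural NTP.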

Enterovirus C [7] = test: Activity at Poliovirus RNA-dependent RNA polymerase assessed as incorporation into opposite adenine and guanine of viral RNA by denaturing PAGE analysis; method in brief: as §2
Enterovirus C [8] = test: Activity at Poliovirus RNA-dependent RNA polymerase assessed as incorporation into opposite cytosine of viral RNA after 30 mins by denaturing PAGE analysis
[9] = Binding affinity to Poliovirus RNA-dependent RNA polymerase; set-up: species or system Enterovirus C; settings: read-out: Kd(app)
[10] = Cytotoxicity against human HeLaS3 cells at 100 uM after 24 hrs by celltiter-glo assay; format: cell-based; settings: HeLa S3, 24 h
Method in brief: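 HeLa S3 cells (4 × 10^3/well) treated 24 h at 37 °C in 0.1% DMSO. Viability measured as ATP luminescence (CellTiter-Glo) after PBS wash, read after 10 min at 22 °C, and reported as % viable cells.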

dengue virus type 2 [11] = test: Antiviral activity against Dengue virus type 2 in Vero cells assessed as inhibition of viral replication after 6 days using neutral red dye by plaque assay; format: functional, organism-based; settings: 144 h
Method in brief: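 Cells infected with DENV2, then treated for 24 h at 37 °C with a concentration series in 1% DMSO media. Supernatant overlaid with 0.9% low-melting agarose in EMEM/0.5% FBS for 6 days at 37 °C, then a second agarose layer with 0.015% neutral red added overnight. Plaques counted as PFU/ml; IC50 from a four-parameter fit of titer vs concentration.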

dengue virus type 2 [12] = test: Antiviral activity against Dengue virus type 2 in Vero cells assessed as inhibition of viral RNA replication […] by RT-PCR analysis; format: functional, organism-based

With `Cc1nccc2c1ncn2[C@@H]1O[C@H](CO)[C@@H](O)[C@H]1O` the IC50 [1] was greater than 100 µM, the IC50 [2] was greater than 100 µM and the IC50 [3] was greater than 100 µM. The IC50 (Enterovirus C [4]) was greater than 10 µM and the IC50 (dengue virus type 2 [5]) was greater than 10 µM.

`Cc1ccnc2c1ncn2[C@@H]1O[C@H](CO)[C@@H](O)[C@H]1O` gave an IC50 [1] greater than 100 µM, an IC50 [2] greater than 100 µM and an IC50 [3] greater than 10 µM. It also gave an IC50 (Enterovirus C [4]) greater than 10 µM and an IC50 (dengue virus type 2 [5]) greater than 10 µM.

With `Cc1ncnc2c1ccn2[C@@H]1O[C@H](COP(=O)(O)OP(=O)(O)OP(=O)(O)O)[C@@H](O)[C@H]1O` the Activity (Enterovirus C [6]) was “Active”, the Activity (Enterovirus C [7]) was “inactive” and the Activity (Enterovirus C [8]) was 60%. For the same compound, the Kd [9] was 120 µM.

Compound `Nc1ncnc2c1ccn2[C@@H]1O[C@H](CO)[C@@H](O)[C@H]1O` [TUBERCIDIN] has an IC50 [1] of 1.44 µM, an IC50 [2] of 0.819 µM and an IC50 [3] of 0.4 µM. For the same compound, the IC50 (Enterovirus C [4]) was 0.03 µM.

Compound `Cc1ncnc2c1ncn2[C@@H]1O[C@H](CO)[C@@H](O)[C@H]1O` has an IC50 [1] of 17.7 µM, an IC50 [2] of 6.68 µM and an IC50 [3] of 2.2 µM. The IC50 (Enterovirus C [4]) was 1.01 µM and the IC50 (dengue virus type 2 [5]) was 5.46 µM.

For `Cc1ncnc2c1ncn2[C@@H]1O[C@H](COP(=O)(O)OP(=O)(O)OP(=O)(O)O)[C@@H](O)[C@H]1O`, the Activity (Enterovirus C [6]) was “Active”, the Activity (Enterovirus C [7]) was “inactive” and the Activity (Enterovirus C [8]) was 40%. The Kd [9] was 170 µM.

`NC(=O)c1ncn([C@@H]2O[C@H](COP(=O)(O)OP(=O)(O)OP(=O)(O)O)[C@@H](O)[C@H]2O)n1` [RTP] gave a Kd [9] of 496 µM.

In the case of `Nc1ncnc2c1ncn2[C@@H]1O[C@H](COP(=O)(O)OP(=O)(O)OP(=O)(O)O)[C@@H](O)[C@H]1O` [ADENOSINE TRIPHOSPHATE], the Kd [9] is reported as 134 µM.

Compound `Cc1ncnc2c1ccn2[C@@H]1O[C@H](CO)[C@@H](O)[C@H]1O` has an IC50 [1] greater than 100 µM, an IC50 [3] of 0.224 µM and an IC50 (Enterovirus C [4]) of 0.011 µM. The IC50 (dengue virus type 2 [5]) was 0.877 µM, the IC50 [10] was 0.986 µM and the IC50 (dengue virus type 2 [11]) was 0.062 µM. The IC50 (dengue virus type 2 [12]) was 0.039 µM.

Work on `COC[C@H]1O[C@@H](n2ccc3c(C)ncnc32)[C@H](O)[C@@H]1O` yielded an IC50 [1] greater than 100 µM, an IC50 [2] greater than 100 µM and an IC50 [3] greater than 100 µM. For the same compound, the IC50 (Enterovirus C [4]) was greater than 10 µM and the IC50 (dengue virus type 2 [5]) was greater than 10 µM.
